{"source": "ChEMBL document CHEMBL1781927", "about": "“Highly selective c-Jun N-terminal kinase (JNK) 3 inhibitors with in vitro CNS-like pharmacokinetic properties II. Central core replacement” (Bioorg Med Chem Lett, 2011)", "key": {"[1]": {"target": "Serine/threonine-protein kinase 16 (Homo sapiens) (UniProt O75716)", "test": "Inhibition of STK16 at 10 uM"}, "[2]": {"target": "Calcium/calmodulin-dependent protein kinase type II subunit alpha (Homo sapiens) (UniProt Q9UQM7)", "test": "Inhibition of CAMK2A at 10 uM"}, "[3]": {"target": "Serine/threonine-protein kinase PLK2 (Homo sapiens) (UniProt Q9NYY3)", "test": "Inhibition of PLK2 at 10 uM"}, "[4]": {"target": "Protein-tyrosine kinase 2-beta (Homo sapiens) (UniProt Q14289)", "test": "Inhibition of PTK2B at 10 uM"}, "[5]": {"target": "Receptor tyrosine-protein kinase erbB-4 (Homo sapiens) (UniProt Q15303)", "test": "Inhibition of ERBB4 at 10 uM"}, "[6]": {"target": "cAMP-dependent protein kinase catalytic subunit alpha (Homo sapiens) (UniProt P17612)", "test": "Inhibition of PKACA at 10 uM"}, "[7]": {"test": "Oxidative metabolic stability in mouse liver microsomes assessed as compound remaining after 30 mins", "assay_type": "ADME, Microsome", "details": "read-out: Stability", "in_short": "(§1)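 Liver microsomes, mouse or human, were incubated with the compound for 30 min under oxidative conditions. The read-out is the percent of parent compound remaining.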"}, "[8]": {"target": "PI3-kinase p110-alpha/p85-alpha (Homo sapiens) (UniProt P27986+P42336)", "test": "Inhibition of PIK3CA/PIK3R1 at 10 uM", "assay_type": "protein-complex assay"}, "[9]": {"target": "Protein kinase C beta type (Homo sapiens) (UniProt P05771)", "test": "Inhibition of PRKCB1 at 10 uM"}, "[10]": {"target": "Serine/threonine-protein kinase 3 (Homo sapiens) (UniProt Q13188)", "test": "Inhibition of STK3 at 10 uM"}, "[11]": {"target": "Platelet-derived growth factor receptor alpha (Homo sapiens) (UniProt P16234)", "test": "Inhibition of PDGFRA at 10 uM"}, "[12]": {"target": "Leucine-rich repeat serine/threonine-protein kinase 2 (Homo sapiens) (UniProt Q5S007)", "test": "Inhibition of LRRK2 at 10 uM"}, "[13]": {"target": "Macrophage colony-stimulating factor 1 receptor (Homo sapiens) (UniProt P07333)", "test": "Inhibition of CSF1R at 10 uM"}, "[14]": {"target": "T1, Mitogen-activated protein kinase 10 (Homo sapiens, UniProt P53779)", "T1 sequence (P53779 whole entry)": "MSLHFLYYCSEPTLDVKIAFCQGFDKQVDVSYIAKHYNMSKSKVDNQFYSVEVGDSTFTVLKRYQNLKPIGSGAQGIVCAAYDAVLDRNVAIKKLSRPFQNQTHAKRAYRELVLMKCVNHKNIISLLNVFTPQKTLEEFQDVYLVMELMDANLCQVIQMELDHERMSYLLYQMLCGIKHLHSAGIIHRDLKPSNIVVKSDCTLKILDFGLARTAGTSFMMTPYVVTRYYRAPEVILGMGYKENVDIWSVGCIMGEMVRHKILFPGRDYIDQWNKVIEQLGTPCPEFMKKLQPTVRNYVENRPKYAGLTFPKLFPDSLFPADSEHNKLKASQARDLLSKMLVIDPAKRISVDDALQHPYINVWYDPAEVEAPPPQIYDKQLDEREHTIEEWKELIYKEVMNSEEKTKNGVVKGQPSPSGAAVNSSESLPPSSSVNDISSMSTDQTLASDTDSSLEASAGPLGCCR", "test": "Inhibition of JNK3 by TR-FRET assay", "in_short": "(§2)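 IC50s were determined at a single fixed ATP concentration, and each value is the mean of at least three independent experiments.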"}, "[15]": {"target": "RAF proto-oncogene serine/threonine-protein kinase (Homo sapiens) (UniProt P04049)", "test": "Inhibition of RAF1 at 10 uM"}, "[16]": {"target": "Serine/threonine-protein kinase Chk1 (Homo sapiens) (UniProt O14757)", "test": "Inhibition of CHEK1 at 10 uM"}, "[17]": {"target": "Serine/threonine-protein kinase PLK1 (Homo sapiens) (UniProt P53350)", "test": "Inhibition of PLK1 at 10 uM"}, "[18]": {"target": "RAC-alpha serine/threonine-protein kinase (Homo sapiens) (UniProt P31749)", "sequence (P31749 whole entry)": "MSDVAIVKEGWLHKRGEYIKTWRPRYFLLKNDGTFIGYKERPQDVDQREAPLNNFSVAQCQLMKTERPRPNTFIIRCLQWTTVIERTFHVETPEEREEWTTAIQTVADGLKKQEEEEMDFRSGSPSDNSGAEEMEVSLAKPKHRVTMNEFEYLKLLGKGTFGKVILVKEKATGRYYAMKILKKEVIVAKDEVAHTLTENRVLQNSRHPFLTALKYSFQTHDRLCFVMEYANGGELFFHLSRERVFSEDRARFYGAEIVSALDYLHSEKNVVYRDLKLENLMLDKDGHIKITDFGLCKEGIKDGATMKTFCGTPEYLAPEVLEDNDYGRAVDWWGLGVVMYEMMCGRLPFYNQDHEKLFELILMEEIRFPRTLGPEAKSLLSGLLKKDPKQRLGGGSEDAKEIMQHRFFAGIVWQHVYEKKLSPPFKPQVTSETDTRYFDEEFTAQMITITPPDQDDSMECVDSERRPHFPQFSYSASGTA", "test": "Inhibition of AKT1 at 10 uM"}, "[19]": {"target": "Tyrosine-protein kinase ABL1 (Homo sapiens) (UniProt P00519)", "test": "Inhibition of ABL1 at 10 uM"}, "[20]": {"target": "Mitogen-activated protein kinase 8 (Homo sapiens, UniProt P45983)", "test": "Inhibition of JNK1 by TR-FRET assay", "in_short": "as §2"}, "[21]": {"test": "Selectivity ratio of IC50 for JNK1 to IC50 for JNK3"}, "[22]": {"target": "Cyclin-dependent kinase 1/cyclin B1 (Homo sapiens) (UniProt P06493+P14635)", "test": "Inhibition of CDK1/cyclin B at 10 uM", "assay_type": "protein-complex assay"}, "[23]": {"target": "Cyclin-dependent kinase 2/cyclin A (Homo sapiens) (UniProt P24941+P20248+P78396)", "test": "Inhibition of CDK2/cyclin A at 10 uM", "assay_type": "protein-complex assay"}, "[24]": {"test": "Oxidative metabolic stability in human liver microsomes assessed as compound remaining after 30 mins", "assay_type": "ADME, Microsome", "details": "read-out: Stability", "in_short": "as §1"}, "[25]": {"target": "Cyclin-dependent kinase 5/CDK5 activator 1 (Homo sapiens) (UniProt Q00535+Q15078)", "test": "Inhibition of CDK5/p25 at 10 uM", "assay_type": "protein-complex assay"}, "[26]": {"target": "Rho-associated protein kinase 2 (Homo sapiens) (UniProt O75116)", "test": "Inhibition of ROCK2 at 10 uM"}, "[27]": {"target": "Tyrosine-protein kinase Lck (Homo sapiens) (UniProt P06239)", "test": "Inhibition of LCK at 10 uM"}, "[28]": {"target": "Insulin receptor (Homo sapiens) (UniProt P06213)", "sequence (P06213 28-758 limits assumed)": "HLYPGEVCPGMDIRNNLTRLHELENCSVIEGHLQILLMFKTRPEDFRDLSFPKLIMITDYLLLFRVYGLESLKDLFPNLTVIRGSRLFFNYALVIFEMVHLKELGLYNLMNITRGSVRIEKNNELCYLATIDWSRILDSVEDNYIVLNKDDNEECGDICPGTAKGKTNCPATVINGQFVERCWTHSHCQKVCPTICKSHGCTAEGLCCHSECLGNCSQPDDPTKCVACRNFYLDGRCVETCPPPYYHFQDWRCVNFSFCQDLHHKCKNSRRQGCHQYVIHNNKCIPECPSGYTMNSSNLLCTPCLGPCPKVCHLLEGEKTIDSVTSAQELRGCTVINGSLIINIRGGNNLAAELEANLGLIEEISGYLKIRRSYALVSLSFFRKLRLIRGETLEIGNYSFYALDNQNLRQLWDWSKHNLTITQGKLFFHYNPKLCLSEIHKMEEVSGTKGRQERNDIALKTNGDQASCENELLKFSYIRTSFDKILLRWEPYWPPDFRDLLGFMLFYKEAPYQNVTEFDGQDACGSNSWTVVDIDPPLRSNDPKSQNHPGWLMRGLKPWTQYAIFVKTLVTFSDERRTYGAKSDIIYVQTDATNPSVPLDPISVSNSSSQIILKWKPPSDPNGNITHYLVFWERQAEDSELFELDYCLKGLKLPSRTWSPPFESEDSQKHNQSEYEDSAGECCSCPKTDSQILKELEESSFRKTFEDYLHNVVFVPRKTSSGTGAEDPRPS", "sequence (P06213 763-1382 limits assumed)": "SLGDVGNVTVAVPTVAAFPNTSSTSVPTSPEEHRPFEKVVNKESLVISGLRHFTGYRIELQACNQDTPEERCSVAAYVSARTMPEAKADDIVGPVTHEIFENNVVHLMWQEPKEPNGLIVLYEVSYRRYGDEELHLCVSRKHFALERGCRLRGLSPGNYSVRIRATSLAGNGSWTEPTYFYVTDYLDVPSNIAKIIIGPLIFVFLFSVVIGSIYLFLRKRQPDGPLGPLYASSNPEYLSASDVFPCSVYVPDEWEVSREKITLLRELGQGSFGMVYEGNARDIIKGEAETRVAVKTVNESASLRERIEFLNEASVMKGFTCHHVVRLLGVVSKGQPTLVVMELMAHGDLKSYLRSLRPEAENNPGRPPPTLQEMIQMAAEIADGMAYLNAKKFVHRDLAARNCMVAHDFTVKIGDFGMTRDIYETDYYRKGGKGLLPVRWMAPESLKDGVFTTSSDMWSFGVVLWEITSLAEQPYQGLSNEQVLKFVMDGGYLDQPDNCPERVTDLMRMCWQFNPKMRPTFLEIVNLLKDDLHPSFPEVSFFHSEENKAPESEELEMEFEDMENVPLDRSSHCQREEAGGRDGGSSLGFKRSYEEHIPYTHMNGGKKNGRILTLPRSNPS", "test": "Inhibition of INSR at 10 uM"}, "[29]": {"target": "Dual specificity protein kinase CLK1 (Homo sapiens) (UniProt P49759)", "sequence (P49759 whole entry, looked up)": "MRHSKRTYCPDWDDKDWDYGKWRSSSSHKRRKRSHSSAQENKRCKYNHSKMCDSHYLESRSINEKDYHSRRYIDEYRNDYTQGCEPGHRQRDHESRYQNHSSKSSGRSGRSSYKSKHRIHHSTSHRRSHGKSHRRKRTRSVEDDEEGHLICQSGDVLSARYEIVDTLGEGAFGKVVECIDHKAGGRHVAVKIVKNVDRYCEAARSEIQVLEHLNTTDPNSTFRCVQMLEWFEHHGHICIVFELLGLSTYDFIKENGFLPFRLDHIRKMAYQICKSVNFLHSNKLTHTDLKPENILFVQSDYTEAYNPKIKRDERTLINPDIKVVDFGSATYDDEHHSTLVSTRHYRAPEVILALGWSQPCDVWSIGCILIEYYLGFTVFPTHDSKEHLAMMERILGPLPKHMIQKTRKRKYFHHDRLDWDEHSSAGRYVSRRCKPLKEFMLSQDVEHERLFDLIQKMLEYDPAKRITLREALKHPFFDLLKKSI", "test": "Inhibition of CLK1 at 10 uM"}, "[30]": {"target": "Mitogen-activated protein kinase 1 (Homo sapiens) (UniProt P28482)", "test": "Inhibition of MAPK1 at 10 uM"}, "[31]": {"target": "Dual specificity protein kinase TTK (Homo sapiens) (UniProt P33981)", "test": "Inhibition of TTK at 10 uM"}, "[32]": {"test": "Efflux ratio, permeability from apical to basolateral side to basolateral to apical side in MDR1 expressing MDCK2 cells at 5 uM after 120 mins", "assay_type": "ADME, cell-based, Canis lupus familiaris", "details": "dog, mdck-ii, 2 h"}, "[33]": {"test": "Metabolic stability in mouse liver microsomes assessed as compound remaining after 60 mins in presence of UDPGA", "assay_type": "ADME, Microsome", "details": "read-out: Stability"}, "[34]": {"target": "Receptor-type tyrosine-protein kinase FLT3 (Homo sapiens) (UniProt P36888)", "test": "Inhibition of FLT3 at 10 uM"}, "[35]": {"target": "Glycogen synthase kinase-3 beta (Homo sapiens) (UniProt P49841)", "test": "Inhibition of GSK3B at 10 uM"}, "[36]": {"target": "T1, Mitogen-activated protein kinase 10", "test": "Inhibition of MAPK10 at 10 uM"}, "[37]": {"test": "Metabolic stability in human liver microsomes assessed as compound remaining after 60 mins in presence of UDPGA", "assay_type": "ADME, Microsome", "details": "read-out: Stability"}, "[38]": {"target": "Mitogen-activated protein kinase 9 (Homo sapiens, UniProt P45984)", "sequence (P45984 whole entry)": "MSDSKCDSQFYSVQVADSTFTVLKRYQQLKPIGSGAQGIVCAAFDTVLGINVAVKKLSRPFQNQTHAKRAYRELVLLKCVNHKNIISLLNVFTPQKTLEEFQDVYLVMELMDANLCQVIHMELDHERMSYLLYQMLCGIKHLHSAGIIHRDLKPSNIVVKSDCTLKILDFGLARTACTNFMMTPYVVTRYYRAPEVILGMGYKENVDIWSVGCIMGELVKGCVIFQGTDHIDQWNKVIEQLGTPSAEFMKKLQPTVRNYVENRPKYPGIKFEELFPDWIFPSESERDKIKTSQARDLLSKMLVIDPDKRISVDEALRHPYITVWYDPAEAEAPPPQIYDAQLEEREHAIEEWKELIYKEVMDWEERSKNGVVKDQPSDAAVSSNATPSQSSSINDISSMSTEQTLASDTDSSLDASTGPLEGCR", "test": "Inhibition of JNK2 by TR-FRET assay", "in_short": "as §2"}, "[39]": {"target": "Dual specificity tyrosine-phosphorylation-regulated kinase 1B (Homo sapiens) (UniProt Q9Y463)", "test": "Inhibition of DYRK1B at 10 uM"}, "[40]": {"target": "Serine/threonine-protein kinase PLK3 (Homo sapiens) (UniProt Q9H4B4)", "test": "Inhibition of PLK3 at 10 uM"}, "[41]": {"target": "Tyrosine-protein kinase JAK1 (Homo sapiens) (UniProt P23458)", "sequence (P23458 whole entry)": "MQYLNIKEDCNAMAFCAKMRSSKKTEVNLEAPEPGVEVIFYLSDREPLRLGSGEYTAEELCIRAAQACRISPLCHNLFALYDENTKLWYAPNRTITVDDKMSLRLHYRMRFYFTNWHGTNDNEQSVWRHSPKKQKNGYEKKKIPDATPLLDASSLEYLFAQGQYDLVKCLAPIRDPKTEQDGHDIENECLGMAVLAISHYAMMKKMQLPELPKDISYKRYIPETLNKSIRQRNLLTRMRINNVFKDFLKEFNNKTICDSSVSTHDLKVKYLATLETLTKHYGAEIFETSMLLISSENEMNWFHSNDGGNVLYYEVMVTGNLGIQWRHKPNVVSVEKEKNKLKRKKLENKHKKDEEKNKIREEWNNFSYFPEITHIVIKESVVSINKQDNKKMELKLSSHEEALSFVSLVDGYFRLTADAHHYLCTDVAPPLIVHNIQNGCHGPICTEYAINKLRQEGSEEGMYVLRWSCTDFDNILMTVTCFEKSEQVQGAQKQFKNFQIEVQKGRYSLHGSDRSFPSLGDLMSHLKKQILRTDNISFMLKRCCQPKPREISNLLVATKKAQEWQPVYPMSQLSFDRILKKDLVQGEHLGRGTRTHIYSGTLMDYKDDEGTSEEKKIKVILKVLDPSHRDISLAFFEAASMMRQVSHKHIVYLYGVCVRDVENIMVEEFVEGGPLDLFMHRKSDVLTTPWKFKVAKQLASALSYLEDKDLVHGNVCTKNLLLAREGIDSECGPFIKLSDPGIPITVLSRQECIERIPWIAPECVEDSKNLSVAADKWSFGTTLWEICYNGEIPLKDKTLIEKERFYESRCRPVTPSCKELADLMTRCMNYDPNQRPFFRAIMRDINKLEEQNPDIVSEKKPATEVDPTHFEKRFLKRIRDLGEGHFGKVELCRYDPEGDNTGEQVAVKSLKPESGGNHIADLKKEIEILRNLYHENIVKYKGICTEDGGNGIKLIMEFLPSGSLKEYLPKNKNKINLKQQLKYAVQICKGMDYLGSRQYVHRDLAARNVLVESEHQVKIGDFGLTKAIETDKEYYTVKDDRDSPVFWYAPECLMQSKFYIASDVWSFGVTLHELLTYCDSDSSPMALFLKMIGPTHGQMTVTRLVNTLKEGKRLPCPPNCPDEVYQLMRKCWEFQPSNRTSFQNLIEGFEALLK", "test": "Inhibition of JAK1 at 10 uM"}, "[42]": {"target": "Proto-oncogene tyrosine-protein kinase receptor Ret (Homo sapiens) (UniProt P07949)", "test": "Inhibition of RET at 10 uM"}, "[43]": {"test": "Solubility of the compound", "assay_type": "physicochemical"}, "[44]": {"target": "Serine/threonine-protein kinase MARK2 (Homo sapiens) (UniProt Q7KZI7)", "test": "Inhibition of MARK2 at 10 uM"}, "[45]": {"target": "Tyrosine-protein kinase SYK (Homo sapiens) (UniProt P43405)", "test": "Inhibition of SYK at 10 uM"}, "[46]": {"target": "Receptor-interacting serine/threonine-protein kinase 2 (Homo sapiens) (UniProt O43353)", "test": "Inhibition of RIPK2 at 10 uM"}, "[47]": {"target": "Serine/threonine-protein kinase PAK 4 (Homo sapiens) (UniProt O96013)", "sequence (O96013 whole entry, looked up)": "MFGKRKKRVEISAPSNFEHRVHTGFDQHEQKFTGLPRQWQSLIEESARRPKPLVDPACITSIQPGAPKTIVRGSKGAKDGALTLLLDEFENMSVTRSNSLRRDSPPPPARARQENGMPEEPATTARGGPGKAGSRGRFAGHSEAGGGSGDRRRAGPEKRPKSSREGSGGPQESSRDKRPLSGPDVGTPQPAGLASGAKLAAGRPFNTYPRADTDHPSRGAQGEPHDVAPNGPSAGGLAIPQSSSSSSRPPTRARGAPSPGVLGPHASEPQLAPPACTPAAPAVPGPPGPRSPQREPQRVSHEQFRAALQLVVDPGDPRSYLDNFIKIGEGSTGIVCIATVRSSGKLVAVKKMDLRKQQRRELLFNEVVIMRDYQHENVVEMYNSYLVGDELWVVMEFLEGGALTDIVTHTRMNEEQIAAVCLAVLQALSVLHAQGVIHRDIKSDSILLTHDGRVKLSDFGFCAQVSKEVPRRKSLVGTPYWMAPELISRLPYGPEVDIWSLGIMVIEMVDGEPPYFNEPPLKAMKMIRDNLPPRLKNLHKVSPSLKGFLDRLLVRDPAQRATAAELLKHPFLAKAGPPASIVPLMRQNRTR", "test": "Inhibition of PAK4 at 10 uM"}}}
{"smiles": "S=c1[nH]nc(-c2ccncc2)n1-c1ccc2ccccc2c1", "values": [{"measurement": "inhibition", "setting": "[1]", "result": 0, "unit": "%"}, {"measurement": "inhibition", "setting": "[2]", "result": 49, "unit": "%"}, {"measurement": "inhibition", "setting": "[3]", "result": 73, "unit": "%"}, {"measurement": "inhibition", "setting": "[4]", "result": 1, "unit": "%"}, {"measurement": "inhibition", "setting": "[5]", "result": 12, "unit": "%"}, {"measurement": "inhibition", "setting": "[6]", "result": 93, "unit": "%"}, {"measurement": "remaining at 0.5 h", "setting": "[7]", "result": 100, "unit": "%"}, {"measurement": "inhibition", "setting": "[8]", "result": 42, "unit": "%"}, {"measurement": "inhibition", "setting": "[9]", "result": 25, "unit": "%"}, {"measurement": "inhibition", "setting": "[10]", "result": 0, "unit": "%"}, {"measurement": "inhibition", "setting": "[11]", "result": 11, "unit": "%"}, {"measurement": "inhibition", "setting": "[12]", "result": 13, "unit": "%"}, {"measurement": "inhibition", "setting": "[13]", "result": 46, "unit": "%"}, {"measurement": "IC50", "setting": "[14]", "result": 559, "unit": "nM"}, {"measurement": "inhibition", "setting": "[15]", "result": 45, "unit": "%"}, {"measurement": "inhibition", "setting": "[16]", "result": 0, "unit": "%"}, {"measurement": "inhibition", "setting": "[17]", "result": 22, "unit": "%"}, {"measurement": "inhibition", "setting": "[18]", "result": 1, "unit": "%"}, {"measurement": "inhibition", "setting": "[19]", "result": 8, "unit": "%"}, {"measurement": "IC50", "setting": "[20]", "result": 12500, "unit": "nM"}, {"measurement": "Ratio IC50", "setting": "[21]", "result": "> 10"}, {"measurement": "inhibition", "setting": "[22]", "result": 3, "unit": "%"}, {"measurement": "inhibition", "setting": "[23]", "result": 0, "unit": "%"}, {"measurement": "remaining at 0.5 h", "setting": "[24]", "result": 100, "unit": "%"}, {"measurement": "inhibition", "setting": "[25]", "result": 19, "unit": "%"}, {"measurement": "inhibition", "setting": "[26]", "result": 25, "unit": "%"}, {"measurement": "inhibition", "setting": "[27]", "result": 0, "unit": "%"}, {"measurement": "inhibition", "setting": "[28]", "result": 5, "unit": "%"}, {"measurement": "inhibition", "setting": "[29]", "result": 5, "unit": "%"}, {"measurement": "inhibition", "setting": "[30]", "result": 2, "unit": "%"}, {"measurement": "inhibition", "setting": "[31]", "result": 39, "unit": "%"}, {"measurement": "Ratio", "setting": "[32]", "result": 1.12}, {"measurement": "remaining at 1 h", "setting": "[33]", "result": 1, "unit": "%"}, {"measurement": "inhibition", "setting": "[34]", "result": 41, "unit": "%"}, {"measurement": "inhibition", "setting": "[35]", "result": 28, "unit": "%"}, {"measurement": "inhibition", "setting": "[36]", "result": 44, "unit": "%"}, {"measurement": "remaining at 1 h", "setting": "[37]", "result": 8, "unit": "%"}, {"measurement": "IC50", "setting": "[38]", "result": 2980, "unit": "nM"}, {"measurement": "inhibition", "setting": "[39]", "result": 16, "unit": "%"}, {"measurement": "inhibition", "setting": "[40]", "result": 94, "unit": "%"}, {"measurement": "inhibition", "setting": "[41]", "result": 0, "unit": "%"}, {"measurement": "inhibition", "setting": "[42]", "result": 0, "unit": "%"}, {"measurement": "solubility", "setting": "[43]", "result": 100, "unit": "µM"}, {"measurement": "inhibition", "setting": "[44]", "result": 1, "unit": "%"}, {"measurement": "inhibition", "setting": "[45]", "result": 26, "unit": "%"}, {"measurement": "inhibition", "setting": "[46]", "result": 4, "unit": "%"}, {"measurement": "inhibition", "setting": "[47]", "result": 8, "unit": "%"}]}
